Assay results: ChEMBL document CHEMBL1124558, “Differential effects of a series of hydroxamic acid derivatives on 5-lipoxygenase and cyclooxygenase from neutrophils and 12-lipoxygenase from platelets and their in vivo effects on inflammation and anaphylaxis” (J Med Chem, 1989)

How the values were obtained:
Mus musculus = assay: In vivo inhibition of mouse ear inflammation; assay type: functional; design: concentration or dose not given beside the values
How it was run: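 Compound or ethanol vehicle applied topically to one ear of male DBA/2J mice 60 min before arachidonic acid (2 mg/ear). […] Groups of 5 mice.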

[1] = molecular target: T1, Polyunsaturated fatty acid 5-lipoxygenase (Rattus norvegicus, UniProt P12527); assay: In vitro inhibition of rat polymorphonuclear leukocyte 5-lipoxygenase
T1 sequence (P12527 whole entry): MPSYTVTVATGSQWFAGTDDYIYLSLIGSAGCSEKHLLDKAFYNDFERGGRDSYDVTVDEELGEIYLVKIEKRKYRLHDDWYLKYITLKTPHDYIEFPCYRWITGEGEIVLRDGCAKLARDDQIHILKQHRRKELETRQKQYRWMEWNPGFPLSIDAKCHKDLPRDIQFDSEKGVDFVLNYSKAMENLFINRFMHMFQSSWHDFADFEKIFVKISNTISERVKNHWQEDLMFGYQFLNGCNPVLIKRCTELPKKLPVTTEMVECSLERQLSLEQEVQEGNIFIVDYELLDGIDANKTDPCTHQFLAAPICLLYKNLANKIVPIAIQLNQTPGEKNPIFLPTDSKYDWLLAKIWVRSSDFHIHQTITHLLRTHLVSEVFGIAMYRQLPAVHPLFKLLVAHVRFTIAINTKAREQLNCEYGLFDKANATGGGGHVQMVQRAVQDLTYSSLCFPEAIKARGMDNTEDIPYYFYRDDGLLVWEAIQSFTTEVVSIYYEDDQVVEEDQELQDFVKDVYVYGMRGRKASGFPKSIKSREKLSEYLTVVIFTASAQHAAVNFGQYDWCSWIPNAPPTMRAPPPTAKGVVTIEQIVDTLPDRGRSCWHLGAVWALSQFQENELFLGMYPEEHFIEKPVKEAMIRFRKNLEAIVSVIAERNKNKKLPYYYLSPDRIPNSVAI
How it was run: (§1)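 Intact glycogen-elicited peritoneal PMNs pooled from 4–5 Sprague-Dawley rats (250 g), preincubated 5 min at 30 °C with compound in DMSO (≤0.1% final) plus 1 μM indomethacin. Challenge with [14C]arachidonic acid (4 μM) and A23187 (0.8 μM) for 3 min. Extraction, TLC, 5-HETE by scintillation counting.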

Cavia porcellus = assay: In vivo inhibitory activity against guinea pig systemic anaphylaxis when administered a compound dose (200 mg/kg) perorally; assay type: functional; settings: po
How it was run: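 Male Hartley guinea pigs sensitised ip with ovalbumin (2.7 mg/kg) plus LPS adjuvant, then challenged 2 weeks later with 1% ovalbumin aerosol for 30 s. Pretreated with pyrilamine, indomethacin and propranolol 20 min before challenge. Compound given in PEG 400 1 h before challenge.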

[2] = molecular target: T2, Polyunsaturated fatty acid 5-lipoxygenase (Homo sapiens, UniProt P09917); assay: In vitro inhibition of polymorphonuclear leukocyte derived human 5-lipoxygenase
T2 sequence (P09917 whole entry): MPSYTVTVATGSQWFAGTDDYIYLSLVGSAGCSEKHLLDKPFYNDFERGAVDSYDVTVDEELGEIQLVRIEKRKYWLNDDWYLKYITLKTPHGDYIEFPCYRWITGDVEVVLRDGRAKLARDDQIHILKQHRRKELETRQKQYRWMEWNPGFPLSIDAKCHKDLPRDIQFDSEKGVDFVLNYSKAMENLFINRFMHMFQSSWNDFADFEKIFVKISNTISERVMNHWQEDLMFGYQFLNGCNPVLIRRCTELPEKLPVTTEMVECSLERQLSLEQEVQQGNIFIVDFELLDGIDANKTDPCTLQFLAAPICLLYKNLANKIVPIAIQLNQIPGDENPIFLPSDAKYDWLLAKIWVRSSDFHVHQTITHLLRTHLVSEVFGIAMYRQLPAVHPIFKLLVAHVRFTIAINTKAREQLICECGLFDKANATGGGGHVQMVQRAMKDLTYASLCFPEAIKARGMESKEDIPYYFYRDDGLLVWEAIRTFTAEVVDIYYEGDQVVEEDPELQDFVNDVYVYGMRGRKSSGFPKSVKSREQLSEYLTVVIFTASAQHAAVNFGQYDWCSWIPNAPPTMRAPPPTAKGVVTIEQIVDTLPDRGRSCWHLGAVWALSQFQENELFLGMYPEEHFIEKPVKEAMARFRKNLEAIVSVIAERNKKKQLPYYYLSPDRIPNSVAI
How it was run: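 PMNs from venous blood of healthy volunteers, isolated by dextran sedimentation and Percoll gradient (>90% pure) and held in Ca/Mg PBS with 1 mg/mL glucose and 1 μM indomethacin. Challenged with calcium ionophore and [14C]arachidonic acid for 3 min. 5-HETE measured by TLC and scintillation counting; IC50 read graphically.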

[3] = molecular target: T3, Cyclooxygenase (Rattus norvegicus) (UniProt P35355+Q63921); assay: In vitro inhibitory activity against rat polymorphonuclear leukocyte Prostaglandin G/H synthase at 100 uM; assay type: protein assay
How it was run: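 Glycogen-elicited peritoneal PMNs from Sprague-Dawley rats were homogenized at 0 °C in 0.1 M Tris-HCl pH 8.2 with 10 μM NDGA. Compound (DMSO ≤0.1%) was preincubated 5 min at 37 °C, then 8 μM [14C]arachidonic acid with 4 mM glutathione and epinephrine was added for 10 min. TxB2 and PGF2α were measured by TLC and scintillation counting.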

[4] = molecular target: T3, Cyclooxygenase (Rattus norvegicus); assay: Inhibition of Prostaglandin G/H synthase in rat polymorphonuclear leukocytes; assay type: cell-based; design: concentration or dose not given beside the values; settings: concentration not given here
How it was run: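 Homogenate of glycogen-elicited rat peritoneal PMNs in 0.1 M Tris-HCl pH 8.2 with 10 μM NDGA, preincubated 5 min at 37 °C with compound (≤0.1% DMSO). [14C]arachidonic acid (8 μM) added with 4 mM glutathione and epinephrine; 10 min reaction. TxB2 and PGF2α separated by TLC and counted.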

[5] = molecular target: T4, Polyunsaturated fatty acid 5-lipoxygenase (Rattus norvegicus) (UniProt P12527); assay: In vitro inhibitory activity against polymorphonuclear leukocyte 5-lipoxygenase in rat cell at 10 uM; how it was run: as §1
T4 sequence (whole entry): T1 sequence (P12527 whole entry)

[6] = molecular target: T5, Arachidonate 12-lipoxygenase (Rattus norvegicus) (UniProt Q02759); assay: In vitro inhibitory activity against rat platelet 12-lipoxygenase at 100 uM
T5 sequence (whole entry): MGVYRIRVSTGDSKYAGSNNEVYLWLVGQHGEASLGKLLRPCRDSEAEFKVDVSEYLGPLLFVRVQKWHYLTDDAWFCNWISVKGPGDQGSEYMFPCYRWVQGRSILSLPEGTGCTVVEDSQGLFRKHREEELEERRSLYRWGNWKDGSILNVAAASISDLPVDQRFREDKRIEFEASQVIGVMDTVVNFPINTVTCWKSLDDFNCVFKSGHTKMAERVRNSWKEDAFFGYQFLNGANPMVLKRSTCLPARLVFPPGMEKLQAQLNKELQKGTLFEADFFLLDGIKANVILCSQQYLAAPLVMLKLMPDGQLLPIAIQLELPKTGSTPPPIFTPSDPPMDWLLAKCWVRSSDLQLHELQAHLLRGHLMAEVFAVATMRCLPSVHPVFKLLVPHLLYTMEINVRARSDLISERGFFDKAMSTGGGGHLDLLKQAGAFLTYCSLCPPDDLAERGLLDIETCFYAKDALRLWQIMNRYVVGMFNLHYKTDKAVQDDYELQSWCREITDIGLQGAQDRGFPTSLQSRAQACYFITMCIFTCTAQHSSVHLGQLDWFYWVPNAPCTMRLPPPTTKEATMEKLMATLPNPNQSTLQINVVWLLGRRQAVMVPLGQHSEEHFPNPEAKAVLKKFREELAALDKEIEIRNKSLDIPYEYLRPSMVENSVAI
How it was run: (§2)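 Cell-free cytosolic 12-lipoxygenase from Sprague-Dawley rat platelets (0.4 mg/mL), preincubated 5 min at 30 °C with compound in DMSO (≤0.1% final), 25 mM Tris pH 7.4, 1 μM indomethacin, 100 μM glutathione; reaction started with 6 μM [14C]arachidonic acid and quenched with citric acid/NDGA after 3 min. 12-HETE isolated by TLC and counted by scintillation; % inhibition, duplicate.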

[7] = molecular target: T4, Polyunsaturated fatty acid 5-lipoxygenase (Rattus norvegicus); assay: In vitro inhibitory activity against polymorphonuclear leukocyte 5-lipoxygenase in rat cell at 1 uM; how it was run: as §1
[8] = molecular target: T6, Polyunsaturated fatty acid 5-lipoxygenase (Homo sapiens) (UniProt P09917); assay: In vitro inhibitory activity against polymorphonuclear leukocyte 5-lipoxygenase in human cell at 10 uM
T6 sequence (whole entry): T2 sequence (P09917 whole entry)
How it was run: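 Human PMNs from venous blood of a healthy volunteer (EDTA) were purified by dextran sedimentation, a Percoll gradient and NH4Cl red-cell lysis (>90% pure). They were held in Ca/Mg PBS with 1 mg/mL glucose and 1 μM indomethacin, then challenged with A23187 (0.8 μM) and [14C]arachidonic acid (4 μM) for 3 min. 5-HETE was measured by TLC and scintillation counting.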

[9] = molecular target: T5, Arachidonate 12-lipoxygenase (Rattus norvegicus); assay: In vitro inhibitory activity against rat platelet 12-lipoxygenase at 10 uM; how it was run: as §2

| Compound | Inhibition (Mus musculus) | IC50 [1] | inhibition in vivo at 200 mg/kg (Cavia porcellus) | IC50 [2] | inhibition [3] | inhibition [4] | inhibition [5] | inhibition [6] | inhibition [7] | inhibition [8] | inhibition [9] |
| --- | --- | --- | --- | --- | --- | --- | --- | --- | --- | --- | --- |
| COc1ccc(CCCC(=O)N(O)CCc2ccccc2)cc1 | 64% | 120 nM | 0% | 250 nM | – | – | – | – | – | – | – |
| O=C(CCc1ccccc1)N(O)CCCc1ccccc1 | 67% | 100 nM | 0% | 100 nM | 15% | – | – | – | – | – | – |
| COc1ccc(CC(=O)N(O)CCc2ccccc2)cc1 | 51% | 1000 nM | – | 2500 nM | – | 48% | – | – | – | – | – |
| CC(C)Cc1ccc(C(C)C(=O)N(O)Cc2ccccc2)cc1 (stereo unspecified) | – | 1000 nM | – | 2000 nM | 20% | – | – | – | – | – | – |
| O=C(O)CCCN(O)C(=O)CCCc1ccccc1 | 34% | – | – | – | – | < 10% | 1% | 15% | – | – | – |
| COc1ccc(CCCC(=O)N(C)O)cc1 | 67% | 300 nM | 60% | 1300 nM | – | < 10% | – | – | – | – | – |
| CCOC(=O)CCCN(O)C(=O)CCCc1ccccc1 | 54% | 300 nM | – | 500 nM | – | 44% | – | – | – | – | – |
| CCC(Cc1ccccc1)N(O)C(=O)Cc1ccc(OCc2ccccc2)cc1 (stereo unspecified) | 38% | 2500 nM | – | 3000 nM | – | 44% | – | < 10% | – | – | – |
| O=C(CCOc1ccccc1)N(O)CCc1ccccc1 | – | 250 nM | – | 300 nM | 18% | – | – | – | – | – | – |
| O=C(Cc1ccc(OCc2ccccc2)cc1)N(O)CCCc1ccccc1 | 12% | 500 nM | – | 600 nM | – | < 10% | – | – | – | – | – |
| O=C(CCCc1ccccc1)N(O)Cc1ccccc1 | 51% | 150 nM | 0% | 130 nM | – | 18% | – | – | – | – | – |
| O=C(Cc1ccc(OCc2ccccc2)cc1)NO | – | – | – | – | – | 16% | – | – | 3% | – | – |
| CN(O)C(=O)CCCCc1ccccc1 | 77% | 110 nM | 9% | 250 nM | – | < 10% | – | – | – | – | – |
| CN(O)C(=O)Cc1cccc(OCc2ccc3ccccc3n2)c1 | 68% | 80 nM | – | 1000 nM | 30% | – | – | – | – | – | – |
| O=C(CCCCc1ccccc1)N(O)Cc1ccccc1 | 52% | 50 nM | – | 150 nM | – | 50% | – | – | – | – | – |
| CC(C(=O)N(O)CCc1ccccc1)c1cccc(OCc2ccccc2)c1 (stereo unspecified) | – | 300 nM | – | 100 nM | – | < 10% | – | – | – | – | – |
| CC(C)Cc1ccc(C(C)C(=O)N(Cc2ccccc2)OCc2ccccc2)cc1 (stereo unspecified) | – | – | – | – | – | 39% | < 10% | – | – | < 10% | < 10% |
| O=C(COc1ccccc1)N(O)CCc1ccccc1 | – | 1000 nM | – | 1200 nM | 65% | – | – | – | – | – | – |
